Bioassay records (PubChem BioAssay)
Sampled rows, rich in hits. Any-hit rate of the full collection: about 1.5%.
CXCR6 block = CXCR6 (human) receptor inhibition | CHO-K1 PathHunter CXCR6 beta-arrestin, luminescence | 360,000 tested, 0.36% active | inhibition, % at 20 µM; in the data active means inhibition above about 34%, passing the limit was not always enough;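 further: antagonist mode with CXCL16 agonist at 10 nM final; 0% = 10 nM CXCL16 with DMSO and 100% = unstimulated wells without agonist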
EBI2 block = antagonists of human EBI2 receptor. EBI2 beta-arrestin recruitment, luminescence, 7a,25-OHC stimulated. inhibition, % at 5 µM. 360,000 tested, 0.81% active. AID 651636; in the data active means inhibition above about 38%;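 further: enzyme fragment complementation signal reports receptor beta-arrestin coupling in cells; 0% = agonist plus DMSO wells and 100% = wells without agonist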
APJ antag = APJ receptor antagonism | inhibition, % at 20 µM | CHO-K1 APJ beta-arrestin complementation, luminescence | AID 2521 | 330,000 tested, 0.32% active;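 active means inhibition above about 40% at 20 µM, limit read from the data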;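 further: cells challenged with 10 nM apelin-13 agonist together with compound; plate controls were apelin-13 plus DMSO wells for no effect and DMSO wells lacking apelin-13 for full effect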
CCR6 antagonist = antagonists of human CCR6 receptor. P51684. CHO-K1 CCR6 PathHunter beta-arrestin, luminescence, CCL20-stimulated. inhibition, % at 20 µM. 340,000 tested, 0.49% active. AID 493098;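 active means compounds whose inhibition of the agonist-driven luminescence signal at 20 µM reaches about 50%, limit read from the data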;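 further: cells stimulated with CCL20 at 14 nM final; plate controls were DMSO with CCL20 for no effect and DMSO without agonist for full effect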
Target sequence (P51684 whole entry, looked up): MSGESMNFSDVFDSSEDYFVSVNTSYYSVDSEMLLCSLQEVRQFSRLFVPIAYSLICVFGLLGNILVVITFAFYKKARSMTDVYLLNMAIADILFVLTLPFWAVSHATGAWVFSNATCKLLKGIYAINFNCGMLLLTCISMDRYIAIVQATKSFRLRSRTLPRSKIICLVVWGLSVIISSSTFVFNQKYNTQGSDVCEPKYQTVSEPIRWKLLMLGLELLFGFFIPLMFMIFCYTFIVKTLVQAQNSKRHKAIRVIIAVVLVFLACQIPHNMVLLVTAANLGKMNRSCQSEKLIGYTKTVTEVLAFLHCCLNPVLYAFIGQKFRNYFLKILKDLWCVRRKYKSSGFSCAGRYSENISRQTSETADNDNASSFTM
APJ agonist = agonists of human APJ apelin receptor | P35414 | CHO-K1 APJ PathHunter beta-arrestin, luminescence; 0% DMSO wells, 100% apelin | activation, % at 20 µM | 330,000 tested, 0.11% active | AID 2520;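 active means activation more than six SD over the plate average, tested at 20 µM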;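 further: 0% = DMSO alone and 100% = apelin-13 at 10 nM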
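Material: CHO-K1 APJ beta-arrestin complementation cell line; Input: cell density 1000 per well; Incubation: compound stimulation 90 min at 25 °C, detection 60 min; Signal: luminescence from split beta-galactosidase complementation, Galacton Star/Emerald II substrate; Controls: DMSO-only wells as negative, 10 nM Apelin-13 as positive control.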
EBI2 antag conf = EBI2 (human) antagonism, single concentration confirmation; inhibition, % at 5 µM; AID 651997; EBI2 beta-arrestin luminescence, 7a,25-OHC antagonism; shares compounds with EBI2 block; 2,400 tested, 29% active;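 active means inhibition of at least 50%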
EBI2 agonist = EBI2 agonism counter-screen | 2,400 tested, under 10 active | EBI2-expressing cells, agonist mode, luminescence, 60 min; 0% vehicle, 100% 7α,25-dihydroxycholesterol control | shares compounds with EBI2 block | activation, % at 5 µM;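 active means activation of at least 50%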
bGal cs = counter-screen for EBI2 antagonists: E. coli beta-galactosidase inhibition; 2,400 tested, 1% active; purified beta-galactosidase, luminescent Galacton Star, 15 min; inhibition, % at 5 µM; shares compounds with EBI2 block;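 active means replicate-average signal at least 3 plate SD below neutral wells, shown as high inhibition, flagging enzyme-inhibiting false positives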;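 further: 0% = DMSO wells with enzyme and 100% = wells lacking enzyme; higher means stronger loss of beta-gal luminescence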
Numbers without * were called inactive; nt = no result shown; ! = repeats disagree.

SMILES	CXCR6 block	EBI2 block	APJ antag	CCR6 antagonist	APJ agonist	EBI2 antag conf	EBI2 agonist	bGal cs
COc1cc2cc(C(=O)N3CCC(Cc4ccccc4)CC3)[nH]c2cc1OC	8.6	13.4	13.4	8.1	-5.3	nt	nt	nt
Cc1ccccc1-c1cnc(C(O)c2ccc(-c3ccccc3)cc2)[nH]1 (configuration not stated)	-1.3	-7.9	nt	nt	nt	nt	nt	nt
Cc1cc(C)cc(NC(=O)Nc2ccc3c(c2)N(C)C(=O)CS3)c1	-12.3	37.5*	1.9	-20.6	1.2	47.9	-1.1	-19.4
Cc1cccc2c1NC(=O)C2(c1ccc(O)cc1)c1ccc(O)cc1	7.0	-5.0	4.5	1.0	-4.1	nt	nt	nt
Cc1nc(SCc2nc3ccccc3[nH]2)c2oc3cc([N+](=O)[O-])ccc3c2n1	-6.8	48.1*	-32.3	11.2	2.7	58.9*	0.2	1.9
O=C(O)c1sccc1Oc1ccc(NS(=O)(=O)c2cccc(F)c2)cc1	4.5	-6.0	10.2	8.7	-1.3	nt	nt	nt
COc1ccc(C2N(c3ccc(C)cc3)CCN2c2ccc(C)cc2)cc1O	1.6	73.5*	-2.8	5.1	-2.6	15.3	0.7	4.0
Cc1cc(NCc2ccccn2)n2c(nc3ccccc32)c1C#N	-14.6	-8.1	nt	-6.8	nt	nt	nt	nt
O=C(CNC(=O)c1ccc(S(=O)(=O)N2CCCC2)cc1)N/N=C/c1ccc(Cl)cc1	-8.5	60.0*	-13.1	0.6	-0.4	39.7	1.0	-0.6
O=C(COc1ccccc1F)N1CCN(S(=O)(=O)/C=C/c2ccccc2)CC1	-13.1	54.5*	-5.4	3.2	-2.8	26.6	1.1	1.6
COC(=O)NC(C)N1C(=O)C2C3C=CC(C3)C2C1=O (configuration not stated)	-24.4	-2.8	-12.2	-0.8	-2.6	nt	nt	nt
Cc1nc2ccccc2c2oc(C(=O)N3CCN(C4CCCCC4)CC3)cc12	-8.4	86.9*	-48.4	7.5	0.3	76.7*	1.2	3.1
CC(NC(=O)c1cc(F)c(F)cc1Cl)C1CC2CCC1C2 (configuration not stated)	-3.5	2.8	14.6	16.3	-0.9	nt	nt	nt
CC(=O)N(/N=C/c1ccc(C)cc1)c1nc(CCl)cs1	10.5	-5.3	-1.2	-17.7	0.8	nt	nt	nt
Cc1cc(Cl)c2oc(C(=O)N3CCN(c4cnccn4)CC3)c(C)c2c1	1.3	53.6*	nt	nt	nt	32.8	-1.1	-8.1
COc1cc2nc(CN3CCN(S(=O)(=O)c4ccc(C)c(C)c4)CC3)[nH]c(=O)c2cc1OC	2.0	46.9*	6.8	19.1	-1.6	38.4	1.7	3.7
Cc1ccc(C)c(S(=O)(=O)N2CCN(C(=O)CCc3nc4ccccc4c(=O)[nH]3)CC2)c1	-2.7	3.0	-4.8	9.8	-2.8	nt	nt	nt
N#Cc1ccc(OCC(O)CN2CCN(CC(O)COc3ccc(C#N)cc3)CC2)cc1 (configuration not stated)	8.3	14.7	8.3	-1.1	0.4	nt	nt	nt
Cn1ccc2ccc(C3=CC(=O)C[C@H](c4ccc(F)cc4)C3)cc21	7.4	55.2*	27.3	5.9	-2.8	47.8	-1.1	-3.1
O=C1C2C(C(=O)N1/N=C/c1ccc([N+](=O)[O-])o1)C1C=CC2C12CC2 (configuration not stated)	-14.1	-11.2	-70.2	4.3	2.8	nt	nt	nt
CC(=O)c1ccc(NC(=O)CSc2ccc3nnc(-c4cccnc4)n3n2)cc1	-5.6	-3.5	7.1	1.6	2.3	nt	nt	nt
O=c1c2ccccc2n2c(-c3ccc(C(F)(F)F)cc3)nnc2n1Cc1ccccc1	19.1	47.4*	-7.3	19.1	2.1	22.2	-1.2	-10.5
O=C(Nc1ccc(C(=O)N2CCOCC2)cc1)c1ccc([N+](=O)[O-])cc1	-9.0	-5.1	4.5	-21.9	-0.1	nt	nt	nt
Cc1c(C(=O)Nc2ccccc2)sc2nc(-c3ccccc3)cn12	-9.5	44.4*	-17.7	12.8	1.9	31.4	1.6	0.7
CCc1ccc2oc(C(=O)N3CCN(c4ccc(OC)cc4)CC3)cc(=O)c2c1	-0.3	91.2*	14.8	10.8	-2.0	83.2*	2.8	3.3
COc1cc2nc(CN3CCN(S(=O)(=O)c4ccccc4)CC3)[nH]c(=O)c2cc1OC	-16.6	46.6*	11.3	3.4	-0.9	22.8	-0.9	-8.5
O=C(Nc1ccncc1)c1ccc(Cl)c(S(=O)(=O)N2CCCC2)c1	-10.1	-5.5	1.2	-6.8	5.8	nt	nt	nt
